Reference: ChEMBL document CHEMBL2158000 (Bioorg Med Chem Lett, 2012)

How the values were obtained:
Homo sapiens = species: Homo sapiens; assay: Selectivity index, ratio of IC50 for human recombinant MAOA to IC50 for human recombinant MAOB
[1] = biological target: T1, Amine oxidase [flavin-containing] B (Homo sapiens, UniProt P27338); assay: Inhibition of human recombinant MAOB using kynuramine as substrate assessed as formation of 4-hydroxyquinoline after 20 mins by fluorescence spectrophotometry
T1 sequence (P27338 whole entry): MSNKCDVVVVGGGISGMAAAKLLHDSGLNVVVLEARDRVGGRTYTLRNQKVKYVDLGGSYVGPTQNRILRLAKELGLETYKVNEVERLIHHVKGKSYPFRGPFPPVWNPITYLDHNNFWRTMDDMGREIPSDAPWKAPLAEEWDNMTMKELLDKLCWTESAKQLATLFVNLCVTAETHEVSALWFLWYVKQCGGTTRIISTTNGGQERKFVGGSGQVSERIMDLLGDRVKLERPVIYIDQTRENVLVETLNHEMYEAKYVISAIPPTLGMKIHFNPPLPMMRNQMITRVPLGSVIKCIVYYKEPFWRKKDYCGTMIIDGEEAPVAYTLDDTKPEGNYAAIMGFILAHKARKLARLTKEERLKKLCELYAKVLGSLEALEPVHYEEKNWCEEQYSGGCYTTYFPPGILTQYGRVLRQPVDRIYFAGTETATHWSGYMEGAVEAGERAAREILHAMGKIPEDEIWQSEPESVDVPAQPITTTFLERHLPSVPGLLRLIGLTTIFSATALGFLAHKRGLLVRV

[2] = biological target: T2, Amine oxidase [flavin-containing] A (Homo sapiens, UniProt P21397); assay: Inhibition of human recombinant MAOA using kynuramine as substrate assessed as formation of 4-hydroxyquinoline after 20 mins by fluorescence spectrophotometry
T2 sequence (P21397 whole entry): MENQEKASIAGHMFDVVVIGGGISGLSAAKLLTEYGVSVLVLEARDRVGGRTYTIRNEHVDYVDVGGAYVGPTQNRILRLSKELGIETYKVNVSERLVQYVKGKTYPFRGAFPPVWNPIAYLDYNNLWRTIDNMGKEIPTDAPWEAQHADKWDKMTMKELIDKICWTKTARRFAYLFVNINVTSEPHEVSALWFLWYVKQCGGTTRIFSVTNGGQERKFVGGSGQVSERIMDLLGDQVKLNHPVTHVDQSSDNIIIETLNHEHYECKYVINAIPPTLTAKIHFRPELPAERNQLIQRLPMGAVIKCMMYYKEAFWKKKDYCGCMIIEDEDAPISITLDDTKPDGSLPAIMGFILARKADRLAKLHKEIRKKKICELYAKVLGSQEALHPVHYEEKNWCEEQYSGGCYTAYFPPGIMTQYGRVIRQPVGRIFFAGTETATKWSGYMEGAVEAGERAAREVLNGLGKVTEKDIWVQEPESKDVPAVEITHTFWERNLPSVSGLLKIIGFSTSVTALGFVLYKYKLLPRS

[3] = biological target: T1, Amine oxidase [flavin-containing] B; assay: Reversible inhibition of human recombinant MAOB using kynuramine as substrate assessed as residual activity at 100 times IC50 preincubated for 30 mins followed by 100 fold dilution measured after 20 mins by fluorescence spectrophotometry relative to control
Method in brief: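 MAO-B was preincubated with inhibitor at 10× and 100× IC50 for 30 min, then diluted to 0.1× and 1× IC50. Residual activity was measured by fluorometry of 4-hydroxyquinoline from kynuramine and expressed as % of control. Irreversible reference inhibitor was at 10× IC50, diluted to 0.1× IC50.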

SMILES	Ratio IC50 (Homo sapiens)	IC50 [1] [nM]	IC50 [2] [nM]	Activity [3] [%]
O=C1NC(=O)c2cc(Sc3ccc(Cl)cc3)ccc21	3.7	457	1680	
CC(C)CCSc1ccc2c(c1)C(=O)NC2=O	26	15	380	
COc1ccc(CSc2ccc3c(c2)C(=O)NC3=O)cc1	82	20	1630	
O=C1NC(=O)c2cc(SCCc3ccccc3)ccc21	76	30	2270	
O=C1NC(=O)c2cc(SC3CCCCC3)ccc21	5.8	179	1030	
O=C1NC(=O)c2cc(SCc3ccc(Br)cc3)ccc21	37	7.4	273	
O=C1NC(=O)c2cc(SCc3ccccc3)ccc21	427	4.5	1920	28
O=C1NC(=O)c2cc(Sc3ccc(Br)cc3)ccc21	2.8	364	1010	

The remaining lines, values ahead:

Ratio IC50 (Homo sapiens)	IC50 [1] [nM]	IC50 [2] [nM]	Activity [3] [%]	SMILES
90	5.6	506		O=C1NC(=O)c2cc(SCc3ccc(Cl)cc3)ccc21
8.1	986	8030		O=C1NC(=O)c2cc(Sc3ccccc3)ccc21
141	6.8	958		O=C1NC(=O)c2cc(SCc3ccc(F)cc3)ccc21
